Assay results from ChEMBL document CHEMBL4811303, “Synthesis and evaluation of trypanocidal activity of derivatives of naturally occurring 2,5-diphenyloxazoles” (Bioorg Med Chem, 2021).

Key:
[1] = test system: Trypanosoma brucei brucei; assay: Trypanocidal activity against Trypanosoma brucei brucei assessed as reduction in intracellular ATP production incubated for 72 hrs by CellTiter-Glo luminescent cell viability assay; format: functional, organism-based
Method in brief: (§1)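 Bloodstream trypanosomes in 96-well culture were exposed to compound in 5-fold serial dilutions from 25 µg/mL to 1.6 ng/mL for 72 h. Seeding and temperature: T. b. brucei, T. b. gambiense and T. b. rhodesiense at 5×10^3 cells/mL and 37 °C; T. evansi at 1×10^4 cells/mL and 37 °C; T. congolense at 2×10^5 cells/mL and 33 °C. Viability was read as intracellular ATP by CellTiter-Glo luminescence. Three replicates; IC50 calculated.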

[2] = test system: Trypanosoma brucei gambiense; assay: Trypanocidal activity against Trypanosoma brucei gambiense assessed as reduction in intracellular ATP production incubated for 72 hrs by CellTiter-Glo luminescent cell viability assay; format: functional, organism-based; method in brief: as §1
[3] = test system: Trypanosoma brucei rhodesiense; assay: Trypanocidal activity against Trypanosoma brucei rhodesiense assessed as reduction in intracellular ATP production incubated for 72 hrs by CellTiter-Glo luminescent cell viability assay; format: functional, organism-based; method in brief: as §1
Trypanosoma congolense = assay: Trypanocidal activity against Trypanosoma congolense assessed as reduction in intracellular ATP production incubated for 72 hrs by CellTiter-Glo luminescent cell viability assay; format: functional, organism-based; method in brief: as §1
Trypanosoma evansi = assay: Trypanocidal activity against Trypanosoma evansi assessed as reduction in intracellular ATP production incubated for 72 hrs by CellTiter-Glo luminescent cell viability assay; format: functional, organism-based; method in brief: as §1
MDBK cells (Bos taurus) = assay: Cytotoxicity against bovine MDBK cells assessed as reduction in cell viability incubated for 72 hrs by CCK8 assay
[4] = Selectivity index, ratio of IC50 for cytotoxicity against bovine MDBK cells to IC50 for Trypanocidal activity against Trypanosoma evansi
[5] = Selectivity index, ratio of IC50 for cytotoxicity against bovine MDBK cells to IC50 for Trypanocidal activity against Trypanosoma congolense
[6] = Selectivity index, ratio of IC50 for cytotoxicity against bovine MDBK cells to IC50 for Trypanocidal activity against Trypanosoma brucei brucei; settings: cattle
[7] = Selectivity index, ratio of IC50 for cytotoxicity against bovine MDBK cells to IC50 for Trypanocidal activity against Trypanosoma brucei gambiense; settings: cattle
[8] = Selectivity index, ratio of IC50 for cytotoxicity against bovine MDBK cells to IC50 for Trypanocidal activity against Trypanosoma brucei rhodesiense

Compound	IC50 [1]	IC50 [2]	IC50 [3]	IC50 (Trypanosoma congolense)	IC50 (Trypanosoma evansi)	IC50 (MDBK cells (Bos taurus))	selectivity ratio [4]	selectivity ratio [5]	selectivity ratio [6]	selectivity ratio [7]	selectivity ratio [8]
COc1ccc(-c2cnc(-c3cccc(OC)c3OC)o2)cc1	76.4 µM	74.5 µM	77 µM	17.3 µM	64.5 µM	22.8 µM	0.35	1.3	0.3	0.31	0.3
CCCOc1ccccc1-c1cnc(-c2cccc(OC)c2OC)o1	20.3 µM	28.2 µM	27.1 µM	7.6 µM	28.4 µM	> 295 µM	> 10	> 39	> 15	> 10	> 11
COc1cccc(-c2ncc(-c3ccccc3N)o2)c1OC	59.8 µM	46.2 µM	62.1 µM	9.1 µM	105 µM	47.6 µM	0.45	5.2	0.8	1	0.77
COc1ccccc1-c1cnc(-c2ccccc2OC)o1	> 88.9 µM	> 88.9 µM	> 88.9 µM	2.8 µM	> 88.9 µM	> 355 µM		> 128			
COc1ccccc1-c1coc(-c2cccc(OC)c2OC)n1	38.1 µM	38.7 µM	31.6 µM	9.4 µM	37.9 µM	> 321 µM	> 8.5	> 34	> 8.4	> 8.3	> 10
COc1ccc(-c2ncc(-c3ccccc3OC)o2)c(OC)c1	75.3 µM	35.8 µM	59.2 µM	15.3 µM	65.1 µM	59.5 µM	0.91	3.9	0.79	1.7	1
COc1ccc(-c2cnc(-c3ccc(OC)cc3)o2)cc1	> 88.9 µM	> 88.9 µM	> 88.9 µM	> 88.9 µM	> 88.9 µM	> 355 µM					
COc1ccccc1-c1nnc(-c2cccc(OC)c2OC)s1	29.8 µM	22.1 µM	27.2 µM	3.8 µM	28.1 µM	> 305 µM	> 11	> 80	> 10	> 14	> 11
COc1cccc(-c2ncc(-c3ccccc3[N+](=O)[O-])o2)c1OC	49.6 µM	63.4 µM	56.4 µM	8.4 µM	49 µM	> 306 µM	> 6.3	> 36	> 6.2	> 4.8	> 5.4
COc1cccc(-c2ncc(-c3ccccc3O)o2)c1OC	> 84.1 µM	> 84.1 µM	> 84.1 µM	> 84.1 µM	> 84.1 µM	> 336 µM					
CC1CS(=O)(=O)CCN1/N=C/c1ccc([N+](=O)[O-])o1 (stereo not given) [NIFURTIMOX]	4.7 µM		4.4 µM	1.1 µM	2.6 µM						
COc1ccc(OC)c(-c2cnc(-c3cc(OC)ccc3OC)o2)c1	> 73.2 µM	> 73.2 µM	> 73.2 µM	2.9 µM	> 73.2 µM	> 293 µM		> 100			
COc1ccc(OC)c(-c2ncc(-c3ccccc3OC)o2)c1	> 80.3 µM	> 80.3 µM	> 80.3 µM	> 80.3 µM	> 80.3 µM	> 321 µM					
Oc1ccccc1-c1cnc(-c2cccc(O)c2O)s1	7.7 µM	8.2 µM	7.8 µM	2.3 µM	4 µM	20 µM	5	8.8	2.6	2.4	2.6
Oc1ccccc1-c1nnc(-c2cccc(O)c2O)o1	1.9 µM	1.9 µM	1.9 µM	0.67 µM	0.81 µM	5.9 µM	7.2	8.8	3.1	3.1	3.1
COc1cccc(-c2cnc(-c3cccc(OC)c3OC)o2)c1	76 µM	73.9 µM	76.1 µM	10.3 µM	68.2 µM	96.3 µM	1.4	9.3	1.3	1.3	1.3
Oc1ccccc1-c1nnc(-c2cccc(O)c2O)s1	3.9 µM	4.6 µM	4.4 µM	0.85 µM	2.1 µM	13.6 µM	6.3	16	3.5	3	3.1
COCOc1ccccc1-c1cnc(-c2cccc(OC)c2OC)o1	21.5 µM	19.6 µM	26.2 µM	3.9 µM	25.8 µM	82.2 µM	3.2	21	3.8	4.2	3.1
COc1ccc(OC)c(-c2cnc(-c3ccccc3)o2)c1	> 88.9 µM	> 88.9 µM	> 88.9 µM	15.4 µM	> 88.9 µM	> 355 µM		> 23			
COc1ccc(-c2cnc(-c3ccc(OC)c(OC)c3OC)o2)c(OC)c1OC	37.6 µM	40.5 µM	31.4 µM	16.4 µM	60.4 µM	39.7 µM	0.66	2.4	1.1	0.98	1.3
CC(=O)Oc1ccc(OC(C)=O)c(-c2ncc(-c3ccccc3OC(C)=O)o2)c1	33.6 µM	55.3 µM	56 µM	14.4 µM	34 µM	64.2 µM	1.9	4.4	1.9	1.2	1.1
COc1cccc(-c2ncc(-c3ccccc3OCc3ccccc3)o2)c1OC	15.5 µM	16.2 µM	15.8 µM	7.7 µM	16.7 µM	97.6 µM	5.8	13	6.3	6	6.2
Oc1ccccc1-c1cnc(-c2cccc(O)c2O)o1	9.1 µM	13.5 µM	2.8 µM	1.1 µM	4.7 µM	7 µM	1.5	6.3	0.77	0.52	2.5
COc1ccccc1-c1cnc(-c2cccc(OC)c2OC)o1	> 80.3 µM	> 80.3 µM	> 80.3 µM	0.78 µM	> 80.3 µM	> 321 µM		> 414			
COc1ccc(OC)c(-c2cnc(-c3ccccc3OC)o2)c1	> 80.3 µM	22.2 µM	> 80.3 µM	4.3 µM	> 80.3 µM	> 321 µM		> 75		> 14	
COc1ccc(OC)c(-c2cnc(-c3cccc(OC)c3OC)o2)c1	> 73.2 µM	> 73.2 µM	> 73.2 µM	1.6 µM	> 73.2 µM	> 293 µM		> 188			
CCOc1ccccc1-c1cnc(-c2cccc(OC)c2OC)o1	> 76.8 µM	> 76.8 µM	> 76.8 µM	4.4 µM	> 76.8 µM	> 307 µM		> 69			
Cc1ccc(C(=O)Nc2ccc(S(=O)(=O)O)c3cc(S(=O)(=O)O)cc(S(=O)(=O)O)c23)cc1NC(=O)c1cccc(NC(=O)Nc2cccc(C(=O)Nc3cc(C(=O)Nc4ccc(S(=O)(=O)O)c5cc(S(=O)(=O)O)cc(S(=O)(=O)O)c45)ccc3C)c2)c1 [SURAMIN]	0.066 µM	0.064 µM	0.076 µM	7.2 µM	0.38 µM						
COc1cccc(-c2ncc(-c3ccccc3NC(C)=O)o2)c1OC	> 73.9 µM	> 73.9 µM	> 73.9 µM	38.2 µM	> 73.9 µM	> 296 µM		> 7.8			
